From ChEMBL document CHEMBL1122140, “Derivatives of the potent angiotensin converting enzyme inhibitor 5(S)-benzamido-4-oxo-6-phenylhexanoyl-L-proline: effect of changes at positions 2 and 5 of the hexanoic acid portion” (J Med Chem, 1982)

Test system: Rattus norvegicus
Assay: Change in mean aortic blood pressure expressed in hours after an oral administration of 3 mg/kg in conscious normotensive rats
Type: functional, Artery
Settings: not given

| SMILES | Change |
| --- | --- |
| CCCCCC(=O)N[C@@H](Cc1ccccc1)C(=O)CCC(=O)N1CCCC1C(=O)O (stereo not given in full) | -2 mmHg |
| C[C@H](CC(=O)[C@@H](Cc1ccccc1)NC(=O)c1ccccc1)C(=O)N1CCC[C@H]1C(=O)O | -22 mmHg |
| CCCCCCCCCC(=O)N[C@@H](Cc1ccccc1)C(=O)CCC(=O)N1CCCC1C(=O)O (stereo not given in full) | -21 mmHg |

Test system: Rattus norvegicus
Assay: Angiotensin I(AI) response to return to 70% of the pretreatment control response was determined at a dose of 30 mg/kg, po
Type: functional
Settings: not given

| SMILES | AI recovery time |
| --- | --- |
| C[C@@H](CC(=O)[C@H](Cc1ccccc1)NC(=O)c1ccccc1)C(=O)N1CCC[C@H]1C(=O)O | >180 min |
| C[C@H](CC(=O)[C@H](Cc1ccccc1)NC(=O)c1ccccc1)C(=O)N1CCC[C@H]1C(=O)O | 143 min |

Test system: Rattus norvegicus
Assay: Angiotensin I(AI) response to return to 70% of the pretreatment control response was determined at a dose of 3 mg/kg
Type: functional
Settings: not given

| SMILES | AI recovery time |
| --- | --- |
| C[C@H](CC(=O)[C@H](Cc1ccccc1)NC(=O)c1ccccc1)C(=O)N1CCC[C@H]1C(=O)O | 73 min |

Test system: Rattus norvegicus
Assay: Angiotensin I(AI) response to return to 70% of the pretreatment control response was determined at a dose of 3 mg/kg, iv
Type: functional
Settings: not given

| SMILES | AI recovery time |
| --- | --- |
| C[C@@H](CC(=O)[C@H](Cc1ccccc1)NC(=O)c1ccccc1)C(=O)N1CCC[C@H]1C(=O)O | 71 min |
| C[C@H](CC(=O)[C@H](Cc1ccccc1)NC(=O)c1ccccc1)C(=O)N1CCC[C@H]1C(=O)O | 73 min |

Test system: Rattus norvegicus
Assay: Base line of mean aortic blood pressure in the conscious Renal hypertensive rat was determined after oral administration of 3 mg/kg
Type: functional
Settings: Artery
Procedure, shortened: (§1)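 Male CD albino rats were clipped at four weeks old, and hypertension developed over 3–4 weeks. Rats weighed 280–320 g at cannulation and had chronic aortic cannulae implanted 2–4 days before testing. Only rats with mean aortic pressure above 160 mmHg were used. Dosing was oral in 4% gum acacia (2 mL/kg). One-minute running averages were recorded every 30 min and reported as mean ± SEM, two-tailed p < 0.05.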

| SMILES | Mean aortic blood pressure at 3 mg/kg |
| --- | --- |
| C[C@H](CC(=O)[C@H](Cc1ccccc1)NC(=O)c1ccccc1)C(=O)N1CCC[C@H]1C(=O)O | 209 mmHg |

Test system: Rattus norvegicus
Assay: Inhibition of blood pressure increase produced by iv injection of angiotensin I in conscious normotensive rats at a dose of 30 mg/kg
Type: functional
Settings: not given

| SMILES | inhibition in vivo at 30 mg/kg |
| --- | --- |
| O=C(N[C@@H](Cc1ccccc1)C(=O)CCC(=O)N1CCC[C@H]1C(=O)O)c1ccccc1 | 48% |
| C[C@@H](CC(=O)[C@H](Cc1ccccc1)NC(=O)c1ccccc1)C(=O)N1CCC[C@H]1C(=O)O | 71% |
| C[C@H](CC(=O)[C@H](Cc1ccccc1)NC(=O)c1ccccc1)C(=O)N1CCC[C@H]1C(=O)O | 100% |
| C[C@H](CS)C(=O)N1CCC[C@H]1C(=O)O [CAPTOPRIL] | 69% |

Test system: Rattus norvegicus
Assay: Inhibition of blood pressure increase produced by iv injection of angiotensin I in conscious normotensive rats at a dose of 3 mg/kg
Type: functional
Settings: not given

| SMILES | inhibition in vivo at 3 mg/kg |
| --- | --- |
| O=C(N[C@@H](Cc1ccccc1)C(=O)CCC(=O)N1CCC[C@H]1C(=O)O)c1ccccc1 | 57% |
| C[C@@H](CC(=O)[C@H](Cc1ccccc1)NC(=O)c1ccccc1)C(=O)N1CCC[C@H]1C(=O)O | 74% |
| C[C@H](CC(=O)[C@H](Cc1ccccc1)NC(=O)c1ccccc1)C(=O)N1CCC[C@H]1C(=O)O | 100% |
| C[C@H](CS)C(=O)N1CCC[C@H]1C(=O)O [CAPTOPRIL] | 95% |

Test system: Rattus norvegicus
Assay: Base line of mean aortic blood pressure in the conscious Renal hypertensive rat was determined after oral administration of 30 mg/kg
Type: functional, Artery
Settings: not given

| SMILES | Mean aortic blood pressure |
| --- | --- |
| CCCCCCCC(=O)N[C@@H](Cc1ccccc1)C(=O)CCC(=O)N1CCCC1C(=O)O (stereo not given in full) | 182 mmHg |
| CCCCCC(=O)N[C@@H](Cc1ccccc1)C(=O)CCC(=O)N1CCCC1C(=O)O (stereo not given in full) | 193 mmHg |
| CCCCOC(=O)NC(Cc1ccccc1)C(=O)CC(C)C(=O)N1CCCC1C(=O)O (stereo not given) | 188 mmHg |
| CCCCOC(=O)NC(Cc1ccccc1)C(=O)CCC(=O)N1CCCC1C(=O)O (stereo not given) | 175 mmHg |
| C[C@H](CC(=O)[C@@H](Cc1ccccc1)NC(=O)c1ccccc1)C(=O)N1CCC[C@H]1C(=O)O | 188 mmHg |
| C[C@@H](CC(=O)[C@@H](Cc1ccccc1)NC(=O)c1ccccc1)C(=O)N1CCC[C@H]1C(=O)O | 183 mmHg |
| CCCCCCCCCC(=O)N[C@@H](Cc1ccccc1)C(=O)CCC(=O)N1CCCC1C(=O)O (stereo not given in full) | 197 mmHg |
| O=C(N[C@@H](Cc1ccccc1)C(=O)CCC(=O)N1CCC[C@H]1C(=O)O)c1ccccc1 | 190 mmHg |
| C[C@@H](CC(=O)[C@H](Cc1ccccc1)NC(=O)c1ccccc1)C(=O)N1CCC[C@H]1C(=O)O | 189 mmHg |
| C[C@H](CC(=O)[C@H](Cc1ccccc1)NC(=O)c1ccccc1)C(=O)N1CCC[C@H]1C(=O)O | 197 mmHg |

Test system: Rattus norvegicus
Assay: Maximum effect on blood pressure in the conscious Renal hypertensive rat after oral administration of 30 mg/kg
Type: functional
Settings: not given
Procedure, shortened: as §1

| SMILES | Mean aortic blood pressure |
| --- | --- |
| CCCCCCCC(=O)N[C@@H](Cc1ccccc1)C(=O)CCC(=O)N1CCCC1C(=O)O (stereo not given in full) | 167 mmHg |
| CCCCCC(=O)N[C@@H](Cc1ccccc1)C(=O)CCC(=O)N1CCCC1C(=O)O (stereo not given in full) | 191 mmHg |
| CCCCOC(=O)NC(Cc1ccccc1)C(=O)CC(C)C(=O)N1CCCC1C(=O)O (stereo not given) | 176 mmHg |
| CCCCOC(=O)NC(Cc1ccccc1)C(=O)CCC(=O)N1CCCC1C(=O)O (stereo not given) | 160 mmHg |
| C[C@H](CC(=O)[C@@H](Cc1ccccc1)NC(=O)c1ccccc1)C(=O)N1CCC[C@H]1C(=O)O | 166 mmHg |
| C[C@@H](CC(=O)[C@@H](Cc1ccccc1)NC(=O)c1ccccc1)C(=O)N1CCC[C@H]1C(=O)O | 163 mmHg |
| CCCCCCCCCC(=O)N[C@@H](Cc1ccccc1)C(=O)CCC(=O)N1CCCC1C(=O)O (stereo not given in full) | 176 mmHg |
| C[C@@H](CC(=O)[C@H](Cc1ccccc1)NC(=O)c1ccccc1)C(=O)N1CCC[C@H]1C(=O)O | 173 mmHg |
| C[C@H](CC(=O)[C@H](Cc1ccccc1)NC(=O)c1ccccc1)C(=O)N1CCC[C@H]1C(=O)O | 159 mmHg |
| C[C@H](CS)C(=O)N1CCC[C@H]1C(=O)O [CAPTOPRIL] | 99 mmHg |

Molecular target: Angiotensin-converting enzyme (Cavia porcellus)
Assay: Inhibition of guinea pig serum Angiotensin I converting enzyme
Settings: not given

| SMILES | I50 |
| --- | --- |
| CCCCCCCC(=O)N[C@@H](Cc1ccccc1)C(=O)CCC(=O)N1CCCC1C(=O)O (stereo not given in full) | 650 nM |
| CCCCCC(=O)N[C@@H](Cc1ccccc1)C(=O)CCC(=O)N1CCCC1C(=O)O (stereo not given in full) | 47 nM |
| CCCCOC(=O)NC(Cc1ccccc1)C(=O)CC(C)C(=O)N1CCCC1C(=O)O (stereo not given) | 29 nM |
| CCCCOC(=O)NC(Cc1ccccc1)C(=O)CCC(=O)N1CCCC1C(=O)O (stereo not given) | 210 nM |
| CCCCCCCCCC(=O)N[C@@H](Cc1ccccc1)C(=O)CCC(=O)N1CCCC1C(=O)O (stereo not given in full) | 6500 nM |

Test system: Rattus norvegicus
Assay: Change in mean aortic blood pressure expressed in hours after an oral administration of 3 mg/kg in conscious renal hypertensive rats
Settings: not given

| SMILES | Change |
| --- | --- |
| C[C@H](CC(=O)[C@H](Cc1ccccc1)NC(=O)c1ccccc1)C(=O)N1CCC[C@H]1C(=O)O | -40 mmHg |

Test system: Rattus norvegicus
Assay: Change in mean aortic blood pressure expressed in hours after an oral administration of 30 mg/kg in conscious renal hypertensive rats
Settings: not given

| SMILES | Change |
| --- | --- |
| C[C@H](CC(=O)[C@H](Cc1ccccc1)NC(=O)c1ccccc1)C(=O)N1CCC[C@H]1C(=O)O | -38 mmHg |

Test system: Rattus norvegicus
Assay: as above
Settings: not given
Remark: another data set of the same source

| SMILES | Change |
| --- | --- |
| CCCCCCCC(=O)N[C@@H](Cc1ccccc1)C(=O)CCC(=O)N1CCCC1C(=O)O (stereo not given in full) | -15 mmHg |
| CCCCOC(=O)NC(Cc1ccccc1)C(=O)CC(C)C(=O)N1CCCC1C(=O)O (stereo not given) | -12 mmHg |
| CCCCOC(=O)NC(Cc1ccccc1)C(=O)CCC(=O)N1CCCC1C(=O)O (stereo not given) | -15 mmHg |
| C[C@@H](CC(=O)[C@@H](Cc1ccccc1)NC(=O)c1ccccc1)C(=O)N1CCC[C@H]1C(=O)O | -20 mmHg |
| O=C(N[C@@H](Cc1ccccc1)C(=O)CCC(=O)N1CCC[C@H]1C(=O)O)c1ccccc1 | -12 mmHg |
| C[C@@H](CC(=O)[C@H](Cc1ccccc1)NC(=O)c1ccccc1)C(=O)N1CCC[C@H]1C(=O)O | -16 mmHg |
